Measured values from different studies.
Compare with care: the assays were run in different laboratories.
Target: STE20/SPS1-related proline-alanine-rich protein kinase (STK39, Homo sapiens, UniProt Q9UEW8)

The remaining signal of `COc1cc2c(N3CCN(C(=O)Nc4ccc(OC(C)C)cc4)CC3)ncnc2cc1OCCCN1CCCCC1` is reported as 93.2% (cell-free assay; 0.5 µM).
`CC(C)(C)c1nc(-c2cccc(NS(=O)(=O)c3c(F)cccc3F)c2F)c(-c2ccnc(N)n2)s1` has a remaining activity of 81% (enzyme activity, inhibitor, radiometric; 1 µM).
`Cn1cnc(Br)c1C1=CN(c2ncnc3[nH]cnc23)CCS1` has an inhibition of 65.5% (enzyme activity, inhibitor, radiometric; 50 nM).
The remaining activity of `Cc1sc(C(=O)NC2COC2)cc1-n1cc(NC(=O)Nc2c(F)cccc2Cl)cn1` is reported as 64.5% (enzyme activity, inhibitor; 10 µM).
`Cc1ccc(C(=O)Nc2ccc(CN3CCN(C)CC3)c(C(F)(F)F)c2)cc1C#Cc1cnc2cccnn12` has a remaining activity of 85% (enzyme activity, inhibitor; 23.5 nM).
With `Cc1c(NC(=O)c2cc(C(N)=O)nc3cc(F)ccc23)c(C(F)(F)F)nn1Cc1ccc(C(C)(C)C)cc1` the remaining binding was 100% (cell-free assay, competition with immobilised ligand; 1 µM).
The remaining activity of `O=C(Nc1cnn(-c2csc(C(=O)NC3COC3)c2)c1)Nc1c(F)cccc1Cl` is reported as 82.3% (enzyme activity, inhibitor; 5 µM).
The remaining signal of `COc1ccc(COc2ccc(Cc3cnc(N)nc3N)cc2OC)cc1` is reported as 87.6% (cell-free assay; 0.5 µM).
For `O=C(Nc1ccc(Oc2ccc(F)cc2)cc1)N1CCc2ncccc2[C@H]1c1ccc(F)cc1`, the remaining binding was 82% (cell-free assay, competition with immobilised ligand; 1 µM).
The inhibition of `Cn1cncc1C1=CN(c2ncnc3[nH]cnc23)CCS1` is reported as 87.3% (enzyme activity, inhibitor, radiometric; 2 µM).
The remaining binding of `CS(=O)(=O)N1CCCC(NC(=O)[C@H](CCC2CCCCC2)NC(=O)c2ccc(CNc3ncnc4c3nnn4-c3ccccc3)cc2)C1` (stereo partly drawn) is reported as 100% (cell-free assay, competition with immobilised ligand; 0.1 µM).
`O=C1Nc2ccc(Cl)cc2C1=Cc1cc(Cl)c(O)c(Cl)c1` has a remaining signal of 97% (cell-free assay; 0.5 µM).
